Source: PubChem BioAssay (several laboratories)
A selection: hits, their analogues and other compounds. The true share with any hit is near 2.2%.
PvdQ acylase: P. aeruginosa PvdQ acylase inhibition; purified PvdQ acylase, fluorescence plate reader; inhibition, % at 10 µM; 340,000 compounds, 0.063% hits; in the data active = inhibition above about 30%, passing the limit was not always enough
IMP-1 inh-1: blocks Pseudomonas aeruginosa IMP-1 metallo-beta-lactamase | purified IMP-1, nitrocefin hydrolysis, epi-absorbance fluorescence | inhibition, % at 5.6 µM | 290,000 compounds, 0.45% hits;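 active = inhibition above the mean plus 3 SD of all compounds in the same screening run, cut at about 4.5% in these data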
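Material – recombinant IMP-1 enzyme, purified · Amount – IMP-1 0.2 nM before substrate addition · Medium – HEPES buffer pH 7.1 with ZnSO4 and Brij 35 · Timing – 25 °C, 15 min preincubation, 25 min reaction · Measured by – plate fluorescence quenching by hydrolysis product, ex 480/em 530 nm · Read-out – percent enzyme inhibition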
VIM-2 inhibitor: inhibitors of Pseudomonas aeruginosa VIM-2 metallo-beta-lactamase; purified VIM-2, nitrocefin hydrolysis, epi-absorbance fluorescence; inhibition, % at 5.6 µM; 290,000 compounds, 0.89% hits;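 active = inhibition above the mean of all tested compounds plus 3 SD, cutoff set per screening run, cut at about 7.5% in these data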;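 also: red hydrolysis product quenches plate fluorescence so inhibitors raise well fluorescence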
PHOSPHO1 block: inhibitors of human PHOSPHO1 phosphatase; AID 1565; inhibition, % at 13.3 µM; recombinant PHOSPHO1, absorbance phosphatase assay; Q8TCT1; 290,000 compounds, 1.1% hits; in the data active = inhibition above about 60%
Target sequence (Q8TCT1 whole entry, looked up): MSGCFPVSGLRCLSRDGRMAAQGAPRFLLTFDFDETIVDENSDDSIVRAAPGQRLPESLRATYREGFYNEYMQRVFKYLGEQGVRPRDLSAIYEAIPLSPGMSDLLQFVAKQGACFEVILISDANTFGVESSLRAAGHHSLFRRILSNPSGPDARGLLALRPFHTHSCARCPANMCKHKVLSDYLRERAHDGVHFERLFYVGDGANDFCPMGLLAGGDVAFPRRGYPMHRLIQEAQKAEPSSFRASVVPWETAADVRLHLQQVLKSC
Yeast superoxide: caloric restriction mimetics inhibiting age-related superoxide in yeast; S. cerevisiae aged cells, superoxide DHE fluorescence; active compounds read low; superoxide response (% of plate mean), % at 10 µM; 330,000 compounds, 0.18% hits;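 active = superoxide response under a set limit, about three screen SD below normal, cut at about 65% in these data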;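 also: yeast aged for seven days with compound at 30 °C before DHE staining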
IMP-1 inh-2: blocks IMP-1 metallo-beta-lactamase in VIM-2 selectivity screen. 1,300 tested, under 10 active. purified IMP-1, nitrocefin hydrolysis, epi-absorbance fluorescence. shares compounds with VIM-2 inhibitor. inhibition, % at 5.6 µM; call rule not given here
VIM-2 FRET ctr: VIM-2 FRET inhibition, artifact counter-screen; inhibition, % at 5.6 µM; purified VIM-2, CCF2 FRET substrate hydrolysis; shares compounds with VIM-2 inhibitor; 1,300 compounds, 23% hits;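 active = inhibition above the mean of all tested compounds plus 3 SD, cut at about 19% in these data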
TEM-1 counter: blocks E. coli TEM-1 beta-lactamase in VIM-2 selectivity screen | shares compounds with VIM-2 inhibitor | Purified TEM-1, nitrocefin hydrolysis, epi-absorbance fluorescence | inhibition, % at 5.6 µM | 1,300 compounds, 3% hits | AID 1866;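 active = inhibition above that campaign's mean inhibition plus 3 SD, cut at about 0.46% in these data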
Target sequence (P62593 whole entry, looked up): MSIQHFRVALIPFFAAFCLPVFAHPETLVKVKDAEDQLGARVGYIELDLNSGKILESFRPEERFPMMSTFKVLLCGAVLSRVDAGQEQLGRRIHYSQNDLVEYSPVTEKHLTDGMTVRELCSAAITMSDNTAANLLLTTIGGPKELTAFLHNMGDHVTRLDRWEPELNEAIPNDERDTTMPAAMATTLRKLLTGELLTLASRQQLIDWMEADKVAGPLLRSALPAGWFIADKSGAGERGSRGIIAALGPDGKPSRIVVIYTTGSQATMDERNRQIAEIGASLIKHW
VIM-2 inh conf: confirmation of P. aeruginosa VIM-2 metallo-beta-lactamase inhibitors; AID 2187; inhibition, % at 5.6 µM; 1,300 compounds, 96% hits; purified VIM-2, nitrocefin hydrolysis, epi-absorbance; shares compounds with VIM-2 inhibitor;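 active = inhibition of the VIM-2 beta-lactamase enzyme above about 11% from the earlier first-round screen, limit read from the data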
Each line names hits and unclear results; the compound was inactive in the other large screens (follow-up assays come after a bar, where shown).

O=C1NC(=O)C(CCc2ccncc2)(c2ccccc2)C(=O)N1	IMP-1 inh-1 6.1
Cc1cc(OCC(=O)NC(Cc2ccc(Cl)cc2)C(=O)O)c2c3c(c(=O)oc2c1)CCC3 (stereo unspecified)	VIM-2 inhibitor 19.1 | IMP-1 inh-2 inactive | VIM-2 FRET ctr 32.9 | TEM-1 counter inactive | VIM-2 inh conf 19.2
CC(=O)c1ccc2c(c1)C1C(Cl)C(Sc3ccccc3[N+](=O)[O-])CC1C(c1ccccc1[N+](=O)[O-])N2 (stereo unspecified)	none
COc1cc2c(cc1OC)C1[C@H]3C(=CC[C@H]1OC2O)CCN3C (stereo partly specified)	none (no result: IMP-1 inh-1, VIM-2 inhibitor, PHOSPHO1 block)
CCc1ccc(N2C(=O)NC(=O)C(Cc3ccc(OC)cc3OC)C2=O)cc1 (stereo unspecified)	PHOSPHO1 block 95.0
Cc1cc(OCC(=O)O)c2c3c(c(=O)oc2c1)CCCC3	none
Cc1ccc(-c2nc(N(C)C3CCN(C)CC3)c3ccccc3n2)cc1	VIM-2 inhibitor 10.9
O=C1NC(=O)C(=Cc2ccc(-c3ccc(S(=O)(=O)N4CCOCC4)cc3)o2)C(=O)N1	IMP-1 inh-1 5.4
C=CCn1c(O)c(C(C)=NC2CCN(Cc3ccccc3)CC2)c(=O)[nH]c1=O	VIM-2 inhibitor 8.7 (no result: PvdQ acylase)
CCOC(=O)c1c(C)n(CCN2CCN(C)CC2)c2ccc(OC)cc12	VIM-2 inhibitor 60.7 | IMP-1 inh-2 inactive | VIM-2 FRET ctr inactive | TEM-1 counter inactive | VIM-2 inh conf 79.9
CCC[N+]12CCC(CC1)C(C(O)(c1ccccc1)c1ccccc1)C2 (stereo unspecified)	none
C[N+]12CCC(CC1)C(C(O)(c1ccccc1)c1cccs1)C2 (stereo unspecified)	IMP-1 inh-1 11.8
COc1ccccc1-n1c(-c2ccccc2)nc2ccccc2c1=O	none (no result: Yeast superoxide)
CC(C)CN(CC(C)C)C(=O)C1C2c3ccccc3C(c3ccccc32)C1C(=O)O (stereo unspecified)	none (no result: Yeast superoxide)
Cc1cc(OCC(=O)N[C@H](C(=O)O)c2ccccc2)c2c3c(c(=O)oc2c1)CCC3	VIM-2 inhibitor 17.4 | IMP-1 inh-2 inactive | VIM-2 FRET ctr 25.7 | TEM-1 counter inactive | VIM-2 inh conf 21.0
C=C(C)[C@@H]1[C@H]2OC(=O)[C@H]1[C@]1(O)C[C@H]3O[C@]34C(=O)O[C@H]2[C@]14C	none (no result: IMP-1 inh-1, VIM-2 inhibitor, PHOSPHO1 block, Yeast superoxide)
CC(=O)OC1=CC[C@H]2[C@@H]3CC[C@H]4C[C@H](OC(C)=O)[C@@H](OC(C)=O)C[C@]4(C)[C@H]3CC[C@]12C	none (no result: IMP-1 inh-1, VIM-2 inhibitor, PHOSPHO1 block)
Cc1nn(CCC#N)c2c1P(=S)(N1CCCC1)OC(c1ccc(F)cc1)=N2 (stereo unspecified)	PHOSPHO1 block 102.9
CC(N)C(=O)NC1C2C(=C(O)CC(O)C2O)C(=O)OC1(C)C(Cl)Cl (stereo unspecified)	none (no result: IMP-1 inh-1, VIM-2 inhibitor, PHOSPHO1 block, Yeast superoxide)
Cc1cc(OCC(=O)NCc2ccncc2)c2c3c(c(=O)oc2c1)CCCC3	VIM-2 inhibitor 40.2 | IMP-1 inh-2 inactive | VIM-2 FRET ctr inactive | TEM-1 counter inactive | VIM-2 inh conf 51.6
O=C1NC(=O)C(=Cc2ccc(-c3ccc(Cl)cc3)o2)C(=O)N1	none
Cc1cc(OCC(=O)N2CCC(C(N)=O)CC2)c2c3c(c(=O)oc2c1)CCCC3	VIM-2 inhibitor 8.6
COc1ccc(CC2C(=O)NC(=O)N(c3ccccc3)C2=O)c(OC)c1 (stereo unspecified)	none
CCC1(c2ccccc2)C(=O)NC(=O)NC1=O	none (no result: IMP-1 inh-1, VIM-2 inhibitor, PHOSPHO1 block)
CCOC(=O)c1c(C)n(Cc2ccco2)c2ccc(OC)cc12	none
Cc1cc(OCC(=O)N[C@@H](Cc2ccccc2)C(=O)O)c2c3c(c(=O)oc2c1)CCC3	none
Cc1ccc2c(C)c3ccc4ccccc4c3c[n+]2c1	none (no result: IMP-1 inh-1, VIM-2 inhibitor, PHOSPHO1 block, Yeast superoxide)
CC(=O)c1ccc2c(c1)C1C(Cl)C(Sc3ccccc3[N+](=O)[O-])CC1C(c1ccccc1)N2 (stereo unspecified)	IMP-1 inh-1 5.7
